Source: PubChem
This is one part of a sample in which hits are shown more often than they occur.
A1 apoptosis 2: A1 inhibitors via caspase activation, primary screen, cell-based, luminescence, HTS, two replicates; MEF A1-2A-BIM cells, caspase-Glo luminescence, 3 h; percent of clofoctol response, DMSO zero; caspase activation, % (test concentration not listed); 24,000 tested, under 10 active; AID 2465, 2010; in the data active = caspase activation above about 5.9%
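Material: A1-2A-BIM-expressing MEF cells. Buffer or medium: RPMI-1640 plus 10% FBS. Incubation: cells settled overnight, compound exposure 3 h at 37 °C, 5% CO2. Signal: Caspase-Glo 3/7 luminescence, 1 h at room temperature.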
T cruzi intra: inhibitors of intracellular Trypanosoma cruzi, primary screen, cell-based, plate reader, single point, set 2 | intracellular Trypanosoma cruzi in host cells | activity score (inhibition), % at 5.01 µM | hit rate 4.9% among 22,000 | AID 651903, 2012; in the data active = activity score above about 55%;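 also: parasites and compound incubated about four days before reading; 0% = median of neutral control wells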
INS-1E ATP HTS: protection of INS-1E cells from cytokine death, primary screen, ATP luminescence, single point; INS-1E cytokine-induced death, 48 h; normalised: neutral wells 0, positive control 100; protection from cytokine-induced ATP loss, % at 10 µM; hit rate 0.1% among 20,000; AID 488910, 2010;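 active = mean replicate protection from cytokine-induced ATP loss at least 50% and at least 75% of replicates each reaching 50%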
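Material: INS-1E rat cells; Quantity: 8000 cells/well; Buffer or medium: phenol-red-free RPMI with 5% fetal bovine serum; Probe or stimulus: cytokine cocktail of IFN-γ, TNF-α and IL-1β; Compound dosing: single test concentration per compound, delivered by pin transfer; Incubation: 48 h co-treatment, 10 min post-lysis read; Signal: CellTiter-Glo luminescence.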
Active calls of the source: *; ? = inconclusive; nt = not tested or not shown.

SMILES	A1 apoptosis 2	T cruzi intra	INS-1E ATP HTS
C[C@@H]1CN([C@H](C)CO)C(=O)c2cc(NC(=O)Cc3cn(C)c4ccccc34)ccc2O[C@H]1CN(C)C	nt	-12	8
CCOc1cccc(/C=N/NC(=O)CCCCCCC(=O)OC)c1OCC	0	1	6
C[C@@H]1CN([C@H](C)CO)C(=O)CCCn2cc(nn2)CO[C@@H]1CN(C)Cc1ccc(Oc2ccccc2)cc1	0	0	nt
C[C@@H]1CN([C@@H](C)CO)C(=O)c2cccc(NC(=O)Nc3ccc(C(F)(F)F)cc3)c2O[C@@H]1CN(C)C(=O)Nc1ccc(C(F)(F)F)cc1	nt	88*	-108
C[C@@H]1CN([C@H](C)CO)C(=O)c2cccc(NC(=O)c3cnccn3)c2O[C@@H]1CN(C)Cc1ccc(Cl)c(Cl)c1	0	26	-20
COc1ccc(NC(=O)Nc2ccc3c(c2)C(=O)N([C@H](C)CO)C[C@H](C)[C@H](CN(C)C(=O)Nc2ccc(C(F)(F)F)cc2)OCCCC[C@H](C)O3)cc1	1	nt	nt
COc1ccc(S(=O)(=O)N(C)C[C@@H]2Oc3c(NC(=O)Nc4ccc(C(F)(F)F)cc4)cccc3C(=O)N([C@@H](C)CO)C[C@@H]2C)cc1	0	61*	-59
CCCCN(CCCC)c1ccc(/C=N/NC(=O)CCCCCCC(=O)OC)cc1	-1	58*	-6
C[C@H](CO)N1C[C@H](C)[C@@H](CN(C)CC2CC2)Oc2c(NC(=O)Nc3ccc4c(c3)OCO4)cccc2C1=O	0	58*	-5
C[C@H]1CN([C@@H](C)CO)C(=O)c2cccc(NC(=O)c3nc4ccccc4s3)c2O[C@@H]1CN(C)Cc1ccc(Oc2ccccc2)cc1	0	54	-11
C[C@H](CO)N1C[C@H](C)[C@@H](CN(C)Cc2ccc(C(F)(F)F)cc2)OCCCC[C@H](C)Oc2ccc(NS(=O)(=O)c3ccc(F)cc3)cc2C1=O	2	nt	nt
COc1ccc(NC(=O)Nc2ccc3c(c2)C(=O)N([C@@H](C)CO)C[C@H](C)[C@@H](CN(C)C(=O)Nc2ccc(F)cc2)O3)cc1	1	nt	nt
C[C@@H]1CN([C@@H](C)CO)C(=O)Cc2cc(NC(=O)Nc3ccc(C(F)(F)F)cc3)ccc2O[C@H]1CN(C)Cc1ccc(Cl)c(Cl)c1	-1	nt	nt
C[C@@H]1CN([C@H](C)CO)C(=O)c2cccc(NC(=O)CCCCCC(=O)Nc3ccccc3N)c2O[C@@H]1CN(C)S(=O)(=O)c1ccc(Cl)cc1	-1	?	1
C[C@H]1CN([C@@H](C)CO)C(=O)c2cccc(NC(=O)c3ccncc3)c2O[C@H]1CN(C)Cc1ccc(Cl)c(Cl)c1	0	86*	-3
C[C@@H]1CN([C@@H](C)CO)C(=O)c2cccc(NC(=O)CCCCCC(=O)Nc3ccccc3N)c2O[C@H]1CN(C)Cc1ccc(Cl)c(Cl)c1	nt	80*	7
COc1ccc(NC(=O)Nc2ccc3c(c2)C(=O)N([C@H](C)CO)C[C@H](C)[C@H](CN(C)Cc2ccc4c(c2)OCO4)OCCCC[C@@H](C)O3)cc1	nt	26	-22
Cc1ccc(S(=O)(=O)Nc2ccc3c(c2)CC(=O)N([C@@H](C)CO)C[C@@H](C)[C@@H](CN(C)Cc2ccc(C(F)(F)F)cc2)O3)cc1	0	64*	-31
C[C@@H]1CN([C@@H](C)CO)C(=O)c2cc(NC(=O)Nc3ccc(C(F)(F)F)cc3)ccc2O[C@H]1CN(C)Cc1ccc(-c2ccccc2)cc1	0	2	-45
C[C@@H]1CN([C@@H](C)CO)C(=O)c2cccc(NC(=O)Nc3ccc(C(F)(F)F)cc3)c2O[C@@H]1CN(C)CC1CC1	-1	-17	-19
COC(=O)CCCCCCC(=O)N/N=C/c1nccs1	nt	-30	16
C[C@@H]1CN([C@H](C)CO)C(=O)Cc2cc(NS(=O)(=O)c3cccs3)ccc2O[C@@H]1CN(C)S(=O)(=O)c1ccccc1	0	59*	-1
CNC[C@H]1Oc2ccc(NS(=O)(=O)c3ccc(C)cc3)cc2CC(=O)N([C@@H](C)CO)C[C@H]1C	0	4	-3
C[C@@H]1CN([C@@H](C)CO)C(=O)c2cc(NC(=O)Nc3ccc(C(F)(F)F)cc3)ccc2O[C@@H]1CN(C)Cc1ccc(-c2ccccc2)cc1	nt	64*	-34
C[C@H](CO)N1C[C@H](C)[C@@H](CN(C)Cc2ccncc2)Oc2ccc(NC(=O)Nc3ccc(C(F)(F)F)cc3)cc2CC1=O	0	nt	nt
SMILES	A1 apoptosis 2	T cruzi intra	INS-1E ATP HTS
C[C@H](CO)N1C[C@H](C)[C@@H](CN(C)S(=O)(=O)c2cccs2)OCCCC[C@H](C)Oc2ccc(NC(=O)Nc3ccc(C(F)(F)F)cc3)cc2C1=O	-1	nt	nt
C[C@@H]1CN([C@H](C)CO)C(=O)c2cccc(NS(=O)(=O)c3ccc(F)cc3)c2O[C@H]1CN(C)Cc1ccc(-c2ccccc2)cc1	nt	6	5
C[C@H](CO)N1C[C@H](C)[C@H](CN(C)Cc2ccc(C(F)(F)F)cc2)Oc2c(NC(=O)C3CCCCC3)cccc2C1=O	nt	2	-28
C[C@@H]1CCCCO[C@@H](CN(C)C(=O)Cc2ccccc2)[C@H](C)CN([C@H](C)CO)C(=O)c2cc(NC(=O)c3ccccc3)ccc2O1	1	nt	nt
C[C@@H]1CN([C@H](C)CO)C(=O)c2cc(NC(=O)Nc3ccccc3)ccc2O[C@@H](C)CCCCO[C@@H]1CN(C)C(=O)c1ccccc1	0	nt	nt
C[C@H](CO)N1C[C@H](C)[C@H](CN(C)Cc2ccc(Cl)c(Cl)c2)Oc2ccc(NS(=O)(=O)c3ccc(F)cc3)cc2CC1=O	nt	57*	0
C[C@H](CO)N1C[C@H](C)[C@@H](CN(C)S(=O)(=O)c2ccc(Oc3ccccc3)cc2)OCc2cnnn2CCCC1=O	0	73*	nt
COC(=O)CCCCCCC(=O)N/N=C/[C@@H]1CCCN1C(=O)OC(C)(C)C	0	1	-2
C[C@@H]1CCCCO[C@@H](CN(C)C(=O)CCCN(C)C)[C@@H](C)CN([C@@H](C)CO)C(=O)c2cc(NC(=O)CCCN(C)C)ccc2O1	-1	nt	nt
C[C@@H]1CN([C@H](C)CO)C(=O)Cc2cc(NC(=O)Nc3ccc(C(F)(F)F)cc3)ccc2O[C@@H]1CN(C)Cc1ccc2c(c1)OCO2	0	62*	-59
C[C@@H]1CN([C@H](C)CO)C(=O)Cc2cc(NS(=O)(=O)c3ccc(F)cc3)ccc2O[C@@H]1CN(C)Cc1ccc(C(F)(F)F)cc1	nt	60*	-48
C[C@@H]1CN([C@@H](C)CO)C(=O)c2cc(NC(=O)Cn3cnnn3)ccc2O[C@@H]1CN(C)Cc1ccc(-c2ccccc2)cc1	nt	-11	nt
C[C@H](CO)N1C[C@H](C)[C@@H](CN(C)C(=O)Nc2ccc(C(F)(F)F)cc2)Oc2c(NC(=O)Nc3ccc(C(F)(F)F)cc3)cccc2C1=O	-1	78*	-73
Cc1ccc(S(=O)(=O)Nc2ccc3c(c2)CC(=O)N([C@H](C)CO)C[C@H](C)[C@H](CN(C)S(=O)(=O)c2ccccc2)O3)cc1	0	-7	5
